The values that follow come from ChEMBL document CHEMBL1208706, “Synthesis, antidepressant evaluation and QSAR studies of novel 2-(5H-[1,2,4]triazino[5,6-b]indol-3-ylthio)-N-(substituted phenyl)acetamides” (2010).

The assay deals with Mus musculus. The assay can be described thus: Antidepressant activity in Swiss albino mouse assessed as reduction of immobility duration at 30 mg/kg, ip administered 3 times for 24 hrs measured after 1 hr last post dose by tail suspension test. The assay is classed as functional. Further details: scale not given: the % may be the effect or the level left. Conditions: route intraperitoneal. In outline: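 Adult male Swiss albino mice (22 ± 2 g), housed with controlled humidity, temperature and day-night cycle. Compound in DMSO given ip at 30 mg/kg at t = 0, 18 and 24 h; vehicle controls got DMSO ip at 5 mL/kg. Tail suspension run 1 h after the final dose, immobility scored over 6 min. %DID = [(A − B)/A] × 100 against control; n = 6, mean ± SEM, one-way ANOVA with Dunnett's test.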

As for `CN(C)CCCN1c2ccccc2CCc2ccccc21` [IMIPRAMINE], the Activity is 60.58%.
The value for `COc1ccccc1NC(=O)CSc1nnc2c(n1)[nH]c1ccccc12` was 24.3%; that for `O=C(CSc1nnc2c(n1)[nH]c1ccccc12)Nc1ccc(Br)cc1` was 67.59%.
The value for `Cc1cccc(NC(=O)CSc2nnc3c(n2)[nH]c2ccccc23)c1` was 26.29%; that for `Cc1ccccc1NC(=O)CSc1nnc2c(n1)[nH]c1ccccc12` was 20.87%; that for `O=C(NCCN1CCOCC1)c1ccc(Cl)cc1` [MOCLOBEMIDE] was 68.16%.
The value for `O=C(CSc1n[nH]c2c3ccccc3nc-2n1)NC1CCCCC1` was 47.51%.
As to `O=C(CSc1nnc2c(n1)[nH]c1ccccc12)Nc1ccccc1`, the Activity came to 70.62%.
As to `Cc1ccc(NC(=O)CSc2n[nH]c3c4ccccc4nc-3n2)cc1`, the Activity was determined as 30.57%.
For `O=C(CSc1nnc2c(n1)[nH]c1ccccc12)Nc1cccc([N+](=O)[O-])c1` the value was 58.75%.
The value for `O=C(CSc1nnc2c(n1)[nH]c1ccccc12)Nc1ccccc1Br` was 42.84%; that for `O=C(CSc1nnc2c(n1)[nH]c1ccccc12)NCc1ccccc1` was 56.75%; that for `O=C(CSc1nnc2c(n1)[nH]c1ccccc12)Nc1ccc(Cl)cc1` was 68.33%.
For `CNCCC(Oc1ccc(C(F)(F)F)cc1)c1ccccc1` (stereo unspecified) [FLUOXETINE] the value was 69.48%; for `COc1ccc(NC(=O)CSc2nnc3c(n2)[nH]c2ccccc23)cc1`, 20.82%.
On to `O=C(CSc1nnc2c(n1)[nH]c1ccccc12)Nc1ccccc1[N+](=O)[O-]`, for which the Activity is given as 42.66%.
For `O=C(CSc1nnc2c(n1)[nH]c1ccccc12)Nc1cccc(Br)c1`, the Activity was 66.57%.
The value for `O=C(CSc1nnc2c(n1)[nH]c1ccccc12)Nc1cccc(Cl)c1` was 57.15%.
The value for `O=C(CSc1nnc2c(n1)[nH]c1ccccc12)Nc1ccc([N+](=O)[O-])cc1` was 62.35%; that for `COc1cccc(NC(=O)CSc2nnc3c(n2)[nH]c2ccccc23)c1` was 31.08%.
For `O=C(CSc1nnc2c(n1)[nH]c1ccccc12)Nc1ccccc1Cl` the value was 51.89%.
